Reference: ChEMBL document CHEMBL5620435, “Elucidating the Mechanism of Metabolism of Cannabichromene by Human Cytochrome P450s” (J Nat Prod, 2024)
Active and inactive are the calls of the source. The rule behind the calls is not given here.

Assays:
BV-2 [1] = experiment: Antiinflammatory activity in LPS-induced mouse BV-2 cells assessed as reduction in IL-6 production preincubated for 4 hrs followed by LPS stimulation for 24 hrs by ELISA; assay type: functional, cell-based; settings: dose 0.1-5 µM, time 28.0 hrs
Outline: (§1)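 BV-2 microglia in high-glucose DMEM with 5% heat-inactivated FBS, 37 °C, 5% CO2. Cells (50 000/well) were pretreated with cannabinoids at 0.1, 1.0, 2.5 or 5.0 μM (ethanol 0.1% final) for 4 h, then stimulated with LPS (25 ng/mL) for 24 h. Medium was collected. NO was read by Griess assay at 540 nm against a sodium nitrite calibration curve. IL-6, TNFα and Arg1 were measured by ELISA.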

BV-2 [2] = experiment: Cytotoxicity against mouse BV-2 cells assessed as reduction in cell viability at 0.1 to 5 uM incubated for 24 hrs by MTT assay; assay type: toxicity, cell-based; settings: bv-2, 24 h, dose 0.1-5 µM
Outline: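 BV-2 cells were seeded at about 10 000/well and grown for 24 h. They were preincubated 4 h with cannabinoids at 0.1, 1.0, 2.5 or 5.0 μM (0.1% ethanol), then held 24 h with or without LPS (25 ng/mL). MTT reagent was added for 4 h at 37 °C, the formazan was dissolved, and absorbance was read at 570 nm.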

BV-2 [3] = experiment: Antiinflammatory activity in LPS-induced mouse BV-2 cells assessed as reduction in NO production at 0.1 to 5 uM preincubated for 4 hrs followed by LPS stimulation for 24 hrs by Griess reagent based assay; assay type: functional, cell-based; settings: dose 0.1-5 µM, time 28.0 hrs; outline: as §1
BV-2 [4] = experiment: Antiinflammatory activity in LPS-induced mouse BV-2 cells assessed as reduction in IL-6 production at 0.1 to 5 uM preincubated for 4 hrs followed by LPS stimulation for 24 hrs by ELISA; assay type: functional, cell-based; settings: dose 0.1-5 µM, time 28.0 hrs; outline: as §1
BV-2 [5] = experiment: Antiinflammatory activity in LPS-induced mouse BV-2 cells assessed as reduction in TNF-alpha production at 0.1 to 5 uM preincubated for 4 hrs followed by LPS stimulation for 24 hrs by ELISA; assay type: functional, cell-based; settings: dose 0.1-5 µM, time 28.0 hrs; outline: as §1
BV-2 [6] = experiment: Antiinflammatory activity in LPS-induced mouse BV-2 cells assessed as reduction in TNF-alpha production preincubated for 4 hrs followed by LPS stimulation for 24 hrs by ELISA; assay type: functional, cell-based; settings: dose 0.1-5 µM, time 28.0 hrs; outline: as §1
BV-2 [7] = experiment: Antiinflammatory activity in LPS-induced mouse BV-2 cells assessed as reduction in NO production preincubated for 4 hrs followed by LPS stimulation for 24 hrs by Griess reagent based assay; assay type: functional, cell-based; settings: dose 0.1-5 µM, time 28.0 hrs; outline: as §1
BV-2 [8] = experiment: Antiinflammatory activity in LPS-induced mouse BV-2 cells assessed as increase in Arg-1 production preincubated for 4 hrs followed by LPS stimulation for 24 hrs by ELISA; assay type: functional, cell-based; settings: dose 0.1-5 µM, time 28.0 hrs; outline: as §1

SMILES | Activity (BV-2 [1]) | Activity (BV-2 [2]) | Activity (BV-2 [3]) | Activity (BV-2 [4]) | Activity (BV-2 [5]) | Activity (BV-2 [6]) | Activity (BV-2 [7]) | Activity (BV-2 [8])
CCCCCc1cc(O)c2c(c1)OC(C)(CCC1OC1(C)C)C=C2 (stereo unspecified) | Active | Non-Toxic | – | – | – | – | – | –
CCCCCc1cc(O)c2c(c1)OC(C)(CC/C=C(\C)CO)C=C2 (stereo unspecified) | – | Non-Toxic | inactive | inactive | inactive | – | – | –
CCCCCc1cc(O)c2c(c1)OC(C)(CCC(O)C(C)(C)O)C=C2 (stereo unspecified) | Active | Non-Toxic | – | – | – | Dose-Dependent Effect | Dose-Dependent Effect | Dose-Dependent Effect
